Data from publication PMC10975586 (ACS Omega, 2024).
“And” between values parts separate entries of the source, which are not always exact repeats. Identical values can stand only once. “Also recorded” adds a separate entry of the source. Like-named read-outs stand apart in the source and are kept apart here.

Columns and labels:
[1] = target: jack bean (JB) urease (Canavalia ensiformis, UniProt P07374); assay: Urease inhibitory assay; format: biochemical; conditions: for inhibition at 250 µM: read-out: inhibition (%) at 0.25 mM, JB urease; for inhibition at 250 µM / inhibition (%) at 0.25 mM: 0.25 mM, mean ± SEM, n = 3–4; for urease inhibitory profile (in words) / inhibition (%) at 0.25 mM: JB urease
[2] = target: JB urease enzyme (Canavalia ensiformis, UniProt P07374); assay: Kinetic analysis of JB urease inhibition; format: biochemical, jack bean; conditions: for Vmax: in presence of the inhibitor
Procedure, shortened: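 Jack bean urease (1 unit/well) in 50 mM phosphate buffer pH 7.4 is preincubated with test compound for 10 min at 37 °C. Urea is added from a 50 mM solution and the reaction runs 15 min. Phenol-alkali reagent stops it, and A630 is read after 10 min. Mode of inhibition, Km, Vmax and Ki come from double-reciprocal plots and nonlinear regression (mean ± SEM, n = 3).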

JB urease enzyme, sequence (P07374 whole entry, looked up): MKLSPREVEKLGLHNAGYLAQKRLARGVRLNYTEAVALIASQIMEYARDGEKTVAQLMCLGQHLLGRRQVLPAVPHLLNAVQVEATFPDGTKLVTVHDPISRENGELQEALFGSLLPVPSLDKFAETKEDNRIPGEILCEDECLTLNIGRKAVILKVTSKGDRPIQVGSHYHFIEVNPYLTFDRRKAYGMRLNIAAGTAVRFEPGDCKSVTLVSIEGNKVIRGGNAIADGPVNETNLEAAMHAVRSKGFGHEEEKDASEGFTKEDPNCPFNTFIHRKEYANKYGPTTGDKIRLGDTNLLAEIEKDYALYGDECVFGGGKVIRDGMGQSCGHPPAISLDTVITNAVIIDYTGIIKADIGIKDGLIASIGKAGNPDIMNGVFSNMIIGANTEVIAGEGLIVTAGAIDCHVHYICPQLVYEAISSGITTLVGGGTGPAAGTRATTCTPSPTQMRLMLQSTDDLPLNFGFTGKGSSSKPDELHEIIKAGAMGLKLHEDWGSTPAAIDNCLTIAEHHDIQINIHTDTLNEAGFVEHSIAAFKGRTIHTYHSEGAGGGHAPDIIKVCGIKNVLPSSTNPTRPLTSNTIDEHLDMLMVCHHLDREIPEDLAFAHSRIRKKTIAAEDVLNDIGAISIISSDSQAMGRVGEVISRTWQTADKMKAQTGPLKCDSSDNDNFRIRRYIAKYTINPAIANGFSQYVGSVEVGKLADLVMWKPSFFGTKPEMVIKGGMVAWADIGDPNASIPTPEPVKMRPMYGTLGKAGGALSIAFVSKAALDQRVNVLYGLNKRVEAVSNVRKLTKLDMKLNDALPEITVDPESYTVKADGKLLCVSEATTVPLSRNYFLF
jack bean (JB) urease, sequence (P07374 whole entry, looked up): as above

IC50 [1]	inhibition at 250 µM [1]	Structure (SMILES)	other results
21.4 ± 0.64 µM	91.27 ± 0.85%	CC1=C(C(=O)O)N2C(=O)[C@@H](NC(=O)[C@H](N)c3ccc(O)cc3)[C@H]2SC1 [cefadroxil]	
78.65 ± 0.45 µM	73.3 ± 1.35%	CO/N=C(\C(=O)N[C@@H]1C(=O)N2C(C(=O)[O-])=C(C[N+]3(C)CCCC3)CS[C@H]12)c1csc(N)n1 [cefepime]	
	34.54 ± 0.26%	CCN1CCN(C(=O)N[C@@H](C(=O)N[C@@H]2C(=O)N3C(C(=O)O)=C(CSc4nnnn4C)CS[C@H]23)c2ccc(O)cc2)C(=O)C1=O [cefoperazone]	
226.8 ± 0.95 µM	54.9 ± 1.54%	CC1=C(C(=O)O)N2C(=O)[C@@H](NC(=O)[C@H](N)C3=CCC=CC3)[C@H]2SC1 [cefradine]	
123.6 ± 0.19 µM		CC(C)(O/N=C(\C(=O)N[C@@H]1C(=O)N2C(C(=O)[O-])=C(C[n+]3ccccc3)CS[C@H]12)c1csc(N)n1)C(=O)O [ceftazidime]	inhibition (%) at 0.25 mM [1]: 76.94 ± 1.57% and 49.52 ± 1.78%
134.5 ± 0.52 µM	78.3 ± 0.85%	O=C(O)c1cn(C2CC2)c2cc(N3CCNCC3)c(F)cc2c1=O [ciprofloxacin]	urease inhibitory profile (in words) [1]: weak enzyme inhibitors; urease inhibitory profile (in words) ([1]; listed as Ciprofloxacin): weak urease inhibitions
16.5 ± 0.85 µM	92.5 ± 1.35%	CO/N=C1\CN(c2nc3c(cc2F)c(=O)c(C(=O)O)cn3C2CC2)CC1CN (stereo not shown) [gemifloxacin]	
213.9 ± 0.32 µM	57.6 ± 0.62%	C[C@@H]1CN(c2c(F)c(N)c3c(=O)c(C(=O)O)cn(C4CC4)c3c2F)C[C@H](C)N1 [sparfloxacin]	

More lines, now with the values behind:

Structure (SMILES)	IC50 [1]	inhibition at 250 µM [1]	other results
N[C@@H](C(=O)N[C@@H]1C(=O)N2C(C(=O)O)=C(Cl)CS[C@H]12)c1ccccc1 [cefaclor]	62.9 ± 0.78 µM	92.4 ± 1.53%	
CC1=C(C(=O)O)N2C(=O)[C@@H](NC(=O)[C@H](N)c3ccccc3)[C@H]2SC1 [cefalexin]	145.8 ± 0.37 µM	72.5 ± 0.94%	urease inhibitory profile (in words) [1]: poor inhibitory potential
C=CC1=C(C(=O)O)N2C(=O)[C@@H](NC(=O)/C(=N\OCC(=O)O)c3csc(N)n3)[C@H]2SC1 [cefixime]	215.5 ± 0.76 µM	68.5 ± 1.85%	urease inhibitory profile (in words) [1]: poor inhibitory potential
CO/N=C(\C(=O)N[C@@H]1C(=O)N2C(C(=O)O)=C(COC(C)=O)CS[C@H]12)c1csc(N)n1 [cefotaxime]	27.4 ± 0.74 µM	81.9 ± 1.46%	
COCC1=C(C(=O)O)N2C(=O)[C@@H](NC(=O)/C(=N\OC)c3csc(N)n3)[C@H]2SC1 [cefpodoxime]	23.7 ± 0.82 µM	91.3 ± 1.86%	
CC=CC1=C(C(=O)O)N2C(=O)[C@@H](NC(=O)[C@H](N)c3ccc(O)cc3)[C@H]2SC1 [cefprozil]			inhibition (%) at 0.25 mM [1]: 42.76 ± 0.27%
CO/N=C(\C(=O)N[C@@H]1C(=O)N2C(C(=O)O)=CCS[C@H]12)c1csc(N)n1 [ceftizoxime]		32.41 ± 0.24%	
CO/N=C(\C(=O)N[C@@H]1C(=O)N2C(C(=O)O)=C(CSc3nc(=O)c(=O)[nH]n3C)CS[C@H]12)c1csc(N)n1 [ceftriaxone]	157.4 ± 0.42 µM	72.6 ± 0.98%	urease inhibitory profile (in words) [1]: poor inhibitory potential
CO/N=C(\C(=O)N[C@@H]1C(=O)N2C(C(=O)O)=C(COC(N)=O)CS[C@H]12)c1ccco1 [cefuroxime]	241.5 ± 0.87 µM	51.7 ± 1.56%	
C[C@H]1COc2c(N3CCN(C)CC3)c(F)cc3c(=O)c(C(=O)O)cn1c23 [levofloxacin]	7.24 ± 0.29 µM	81.92 ± 0.62%	Ki [2]: 4.91 µM; maximum velocity ([2]; JB urease): 84.51 μm/min; type of inhibition ([2]; JB urease): competitive inhibitors; Vmax ([2]; JB urease): 84.51 µM/min; type of inhibition ([2]; JB urease, listed as Levofloxacin): competitive inhibition
COc1c(N2C[C@@H]3CCCN[C@@H]3C2)c(F)cc2c(=O)c(C(=O)O)cn(C3CC3)c12 [moxifloxacin]	135.3 ± 0.39 µM	75.27 ± 0.74%	urease inhibitory profile (in words) [1]: weak urease inhibitions; also recorded: weak enzyme inhibitors
CC1COc2c(N3CCN(C)CC3)c(F)cc3c(=O)c(C(=O)O)cn1c23 (stereo not shown) [ofloxacin]	13.2 ± 0.32 µM	83.67 ± 0.67%	Ki [2]: 5.43 µM; type of inhibition ([2]; JB urease): competitive inhibition; also recorded: competitive inhibitors; Vmax ([2]; JB urease): 86.62 µM/min
NC(N)=S [thiourea]			inhibition (%) at 0.25 mM [1]: 98.21 ± 0.18%; type of inhibition ([2]; JB urease): competitive; Vmax ([2]; JB urease): 110.1 µM/min; Ki ([2]; JB urease, inhibitory constant): 19.7 µM
